From ChEMBL document CHEMBL4304819, “Natural product pectolinarigenin exhibits potent anti-metastatic activity in colorectal carcinoma cells in vitro and in vivo” (2019) come the findings set out here.

Activity calls are given as the source filed them. The rule behind the calls is not given here.

For assay [1], the system named is HCT-116. In words: Antiproliferative activity against human HCT116 cells assessed as reduction in cell viability up to 40 uM by MTT assay. In kind it is functional, cell-based. The following applies: TDE = time-dependent effect. The gist of the method:
(§1)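 Exponentially growing cells (2–6 × 10^3 per well) seeded in 96-well plates for 24 h, then exposed to 0, 2.5, 5, 10, 20, 40 µM for 24, 48 and 72 h. MTT (5 mg/mL stock) added 2–4 h at 37 °C; formazan dissolved in DMSO, absorbance at 570 nm. Three independent experiments.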
For orientation: Tetrazolium assays rely on reduction of a dye to a coloured formazan, in cell work by metabolically active cells.

The test system of assay [2] is SW48. In words: Antiproliferative activity against human SW48 cells assessed as reduction in cell viability up to 40 uM by MTT assay. In kind it is functional, cell-based. As to conditions: TDE = time-dependent effect. The procedure, abridged:
as §1

In assay [3] the test system is CT26. The experiment in a line: Inhibition of colony formation in mouse CT26 cells assessed as reduction in size of colonies up to 40 uM incubated for 24 hrs supplemented with fresh medium containing compound every 3 days for 12 days by crystal violet staining-based microscopic analysis. The class given is functional, cell-based. The procedure, abridged:
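400–800 cells per well seeded in 6-well plates; after 24 h, PEC (0–40 μM) added. Medium with or without compound replaced every three days for 12 days. Colonies washed in cold PBS, fixed in methanol, stained 15 min with 0.5% crystal violet and counted under a microscope. Mean ± SD of three experiments.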

Assay [4] relates to CT26. The experiment in a line: Induction of apoptosis in mouse CT26 cells assessed as appearance of condensed nuclei up to 40 uM after 48 hrs by Hoechst 33258 staining-based fluorescent microscopic analysis. In kind it is functional, cell-based. The procedure, abridged:
(§2)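 Cells (1–2 × 10^5 per well) plated on 18-mm coverslips in six-well plates for 24 h, treated at various concentrations for 48 h, washed with cold PBS, fixed 15 min in 4% paraformaldehyde, stained with Hoechst 33258 (5 μg/ml); condensed/fragmented nuclei scored by fluorescence microscopy (10×); stained positive cells, mean ± SD of three experiments.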

Assay [5] concerns HCT-116. In words: Induction of apoptosis in human HCT116 cells assessed as nuclear fragmentation up to 40 uM after 48 hrs by Hoechst 33258 staining-based fluorescent microscopic analysis. In kind it is functional, cell-based. The procedure, abridged: as §2
Assay [6] has as its system CT26. In words: Induction of apoptosis in mouse CT26 cells assessed as viable cells at 20 uM after 48 hrs by Annexin V-FITC/propidium iodide staining-based flow cytometric analysis (reference value: 88.9 %). In kind it is functional. As to conditions: CT26, 48 h, read-out: Activity. The procedure, abridged: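 CT26 cells seeded at 1–2 × 10^5 per well in six-well plates for 24 h, then exposed to PEC (0–40 μM) for 24 or 48 h. Cells harvested, washed twice in cold PBS, stained with Annexin V-FITC/PI and read by flow cytometry. Early apoptotic = Annexin V+ only; late apoptotic = Annexin V+/PI+. Mean ± SD of three experiments.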
(In general: A flow cytometer gives signals particle by particle.)

Assay [7] has as its system HCT-116. The experiment in a line: Induction of apoptosis in human HCT116 cells assessed as late apoptotic cells at 10 uM after 48 hrs by Annexin V-FITC/propidium iodide staining-based flow cytometric analysis (reference value: 3.87 %). In kind it is functional. The procedure, abridged:
(§3)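 Cells (1–2 × 10^5 per well) seeded in six-well plates 24 h, treated at 0–40 μM for 24 h or 48 h, harvested, washed twice in cold PBS, stained with Annexin V-FITC/PI and analysed by flow cytometry; early (Annexin V only) and late (Annexin V and PI) apoptotic fractions quantified; three experiments.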

Assay [8] has as its system HCT-116. In words: Induction of apoptosis in human HCT116 cells assessed as viable cells at 20 uM after 48 hrs by Annexin V-FITC/propidium iodide staining-based flow cytometric analysis (reference value: 86.7 %). In kind it is functional. As to conditions: HCT-116, 48 h, read-out: Activity. The procedure, abridged:
as §3

In assay [9] the test system is HCT-116. In words: Induction of apoptosis in human HCT116 cells assessed as late apoptotic cells at 20 uM after 48 hrs by Annexin V-FITC/propidium iodide staining-based flow cytometric analysis (reference value: 3.87 %). The class given is functional. The gist of the method: as §3
Assay [10] deals with HCT-116. The experiment in a line: Induction of apoptosis in human HCT116 cells assessed as increase in cleaved caspase-3 expression after 48 hrs by Western blot analysis. In kind it is functional, cell-based. The gist of the method: (§4)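 Cells treated 48 h at 0, 10, 20 and 40 μM, washed in cold PBS, lysed in RIPA; protein equalized by Lowry assay, resolved by SDS-PAGE, transferred to PVDF, blocked 1 h at 37 °C, primary antibody overnight at 4 °C, secondary 1 h, ECL detection, densitometry. β-actin loading control.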
For orientation: Immunoblotting shows a protein as a band on a membrane.

The subject of assay [11] is HCT-116. In words: Induction of apoptosis in human HCT116 cells assessed as decrease in pro-caspase-3 expression up to 40 uM after 48 hrs by Western blot analysis. The class given is functional, cell-based. The procedure, abridged: as §4
In assay [12] the test system is CT26. In words: Induction of apoptosis in mouse CT26 cells assessed as increase in Bax protein expression up to 40 uM after 48 hrs by Western blot analysis. The class given is functional, cell-based. The gist of the method:
(§5)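 CT26 cells exposed 48 h to PEC at 0, 10, 20 and 40 μM, washed twice in cold PBS, lysed in RIPA. Protein measured by Lowry and equalized, run on SDS-PAGE, blotted to PVDF. Blocked 1 h at 37 °C, primary antibodies (Bax, Bcl-2, pro-caspase-3, cleaved caspase-3) overnight at 4 °C, secondary 1 h, ECL detection, densitometry.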

In assay [13] the test system is CT26. In words: Induction of apoptosis in mouse CT26 cells assessed as increase in Bax/Bcl2 protein ratio up to 40 uM after 48 hrs by Western blot analysis. In kind it is functional, cell-based. The procedure, abridged:
as §5

In assay [14] the test system is HCT-116. The experiment in a line: Antimigratory activity against human HCT116 cells assessed as inhibition of cell migration after 48 hrs by crystal violet staining based Boyden-chamber cell migration assay. The class given is functional. The procedure, abridged: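 Boyden chamber, 8 μm pores: 1 × 10^5 cells in serum-free medium above, 10% FBS medium below, compound at various concentrations in both chambers; migration 48 h. Non-migrated cells swabbed off; migrated cells fixed in methanol, stained 0.5% crystal violet 20 min, counted in six random fields under light microscope; expressed as % inhibition versus untreated.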

The subject of assay [15] is CT26. In words: Antiinvasive activity against mouse CT26 cells after 48 hrs by crystal violet staining based light microscopic analysis. The class given is functional, cell-based. The procedure, abridged: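 Transwell membrane upper surface coated with Matrigel diluted 1:5 in serum-free medium. 5 × 10^4 cells in serum-free medium in upper part, 10% FBS medium below, treated with various concentrations for 48 h. Non-invading cells removed; underside cells fixed in methanol, stained with 0.5% crystal violet, counted by light microscopy; expressed as % inhibition versus untreated.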

Assay [16] deals with CT26. In words: Antimetastatic activity against mouse CT26 cells allografted in Balb/c mouse assessed as reduction in abdominal circumference at 25 to 50 mg/kg, ip administered daily for 14 days starting from 6 days post implantation. In kind it is functional, organism-based. The gist of the method: (§6)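 Female BALB/c mice (6–8 weeks) injected ip with 5 × 10^5 CT26 cells; from day 6, randomized (eight per group) to ip vehicle, 25 or 50 mg/kg once daily for 14 days. Abdominal circumference and body weight every 3 days; abdominal nodules counted by eye and weighed; spleens assessed; paraffin tumour sections immunostained (Ki-67, MMP-9, p-Stat3) with DAB detection.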

The test system of assay [17] is CT26. The experiment in a line: Antimetastatic activity against mouse CT26 cells allografted in Balb/c mouse assessed as inhibition of MMP -9 protein expression in tumour tissue at 25 to 50 mg/kg, ip administered daily for 14 days starting from 6 days post implantation by immunohistochemical analysis. In kind it is functional, organism-based. The procedure, abridged:
as §6

In assay [18] the test system is CT26. The experiment in a line: Antimetastatic activity against mouse CT26 cells allografted in Balb/c mouse assessed as decrease in CD11b-positive/Gr1-positive myeloid cells level in tumour at 25 mg/kg, ip administered daily for 14 days starting from 6 days post implantation flow cytometric analysis (reference value: 10 %). In kind it is functional. Also on record: scale not given: the % may be the effect or the level left.

Turning to `COc1ccc(-c2cc(=O)c3c(O)c(OC)c(O)cc3o2)cc1` [PECTOLINARIGENIN], the inhibition result is “Tde” in assay [1], “Tde” in assay [2], “Dose-dependent effect” in [14] and “Dose-dependent effect” in assay [15]. Further, the inhibition entry in [3] and in [17] was “Active” each time. For the same molecule, the outcome in assay [4], in assay [5], in assay [11], in [12], in assay [13] and in assay [16] was Active. Further, the viability at 20 µM in assay [6] amounted to 77.5%; in [8], 79.2%. In addition, the Activity is 5.81% in [7], 7.36% in assay [9], “Dose-dependent effect” in [10] and 7.4% in assay [18].
